Test results taken from ChEMBL document CHEMBL2177065, “14-Alkoxy- and 14-acyloxypyridomorphinans: μ agonist/δ antagonist opioid analgesics with diminished tolerance and dependence side effects” (J Med Chem, 2012).
The source made the active and inactive calls.

How the values were obtained:
Mu-type opioid receptor [1] = biological target: T1, Mu-type opioid receptor (Homo sapiens, UniProt P35372); experiment: Agonist activity at human mu opioid receptor expressed in CHO cells assessed as [35S]GTPgammaS binding by scintillation counting analysis relative to DAMGO; assay type: functional, cell-based
Summary of the method: (§1)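 Human KOR or MOR in CHO cell membranes (50 µg protein), 3 h at 25 °C, pH 7.4 Tris buffer with 100 mM NaCl, 10 mM MgCl2, 1 mM EDTA, 1 mM DTT, 0.1% BSA, GDP 40 µM and [35S]GTP-γ-S 50 pM. Stimulation = (S−B)/B×100, with Emax relative to U69,593 (KOR) or DAMGO (MOR). Curves were ten points, ≥3 experiments pooled. Antagonist Ke was taken from the shift in standard agonist EC50.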

[2] = biological target: T2, Delta-type opioid receptor (Homo sapiens, UniProt P41143); experiment: Displacement of [3H]DADLE from human delta opioid receptor expressed in CHO cells by scintillation counting analysis; assay type: cell-based
Mu-type opioid receptor [3] = biological target: T1, Mu-type opioid receptor; experiment: Agonist activity at human mu opioid receptor expressed in CHO cells assessed as [35S]GTPgammaS binding by scintillation counting analysis; assay type: functional, cell-based; summary of the method: as §1
[4] = biological target: T3, Kappa-type opioid receptor (Homo sapiens, UniProt P41145); experiment: Agonist activity at human kappa opioid receptor expressed in CHO cells assessed as [35S]GTPgammaS binding at 10 uM by scintillation counting analysis; assay type: functional, cell-based; summary of the method: as §1
[5] = test system: Delta-type opioid receptor; experiment: Agonist activity at delta opioid receptor expressed in rat/mouse NG108-15 cells assessed as [35S]GTPgammaS binding at 10 uM by scintillation counting analysis; assay type: functional, cell-based
Summary of the method: as §1, with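 “NG108-15” for “Human KOR or MOR in CHO”, “pM. Nonspecific binding with 40 µM GTP-γ-S; filtration and scintillation counting.” for “pM.”, “DADLE.” for “U69,593 (KOR) or DAMGO (MOR).”, “pooled.” for “pooled. Antagonist”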

Homo sapiens [6] = species on record: Homo sapiens; experiment: Selectivity ratio of Ki for human kappa opioid receptor to Ki for human delta opioid receptor
Mu-type opioid receptor [7] = biological target: T1, Mu-type opioid receptor; experiment: Displacement of [3H]DAMGO from human mu opioid receptor expressed in CHO cells by scintillation counting analysis; assay type: cell-based
[8] = test system: Delta-type opioid receptor; experiment: Antagonist activity at delta opioid receptor expressed in rat/mouse NG108-15 cells assessed as [35S]GTPgammaS binding by scintillation counting analysis; assay type: functional, cell-based
Summary of the method: as §1, with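 “NG108-15” for “Human KOR or MOR in CHO”, “pM. Nonspecific binding with 40 µM GTP-γ-S; filtration and scintillation counting.” for “pM.”, “DADLE.” for “U69,593 (KOR) or DAMGO (MOR).”, “pooled.” for “pooled. Antagonist”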

Homo sapiens [9] = species on record: Homo sapiens; experiment: Selectivity ratio of Ki for human mu opioid receptor to Ki for human delta opioid receptor
[10] = biological target: T3, Kappa-type opioid receptor; experiment: Displacement of [3H]U69,593 from human kappa opioid receptor expressed in CHO cells by scintillation counting analysis; assay type: cell-based
[11] = biological target: T3, Kappa-type opioid receptor; experiment: Binding affinity to kappa opioid receptor by radioligand binding assay
[12] = biological target: T2, Delta-type opioid receptor; experiment: Binding affinity to delta opioid receptor by radioligand binding assay
Summary of the method: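 Membranes from CHO cells stably expressing human DOR; [³H]DADLE at ~2 nM, displaced by 10 drug concentrations. Incubated 2 h at 25 °C in 50 mM Tris-HCl pH 7.4 with protease inhibitors, ~30 µg protein; triplicates; filtration and scintillation counting. Nonspecific binding defined with 20 µM levallorphan. Three experiments pooled and fitted for IC50.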

Mu-type opioid receptor [13] = biological target: T1, Mu-type opioid receptor; experiment: Binding affinity to mu opioid receptor by radioligand binding assay
CHO [14] = experiment: Activity at human MOR/mouse DOR expressed in CHO cells assessed as increase in forskolin-stimulated cAMP accumulation at 30 nM after drug exposure for 20 hrs followed by washout; assay type: functional, cell-based
Summary of the method: (§2)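 MOR/DOR co-expressing CHO cells (mouse N-cMyc DOR + human MOR) exposed 20 h to drug, then washed three times with serum-free medium and preincubated 20 min at 37 °C with IBMX 500 µM. Then 10 min at 37 °C with forskolin 100 µM/IBMX 500 µM, with or without 10 µM naloxone. Read-out was cAMP by [3H]cAMP–protein kinase binding against a standard curve. Mean of n=3.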

Mus musculus [15] = experiment: Antinociceptive activity in icv dosed ICR mouse assessed as warm-water tail-withdrawal latency by tail flick assay in presence of naloxone; assay type: functional, organism-based
[16] = Activity at human MOR/mouse DOR expressed in CHO cells assessed as inhibition of DAMGO-mediated forskolin-stimulated cAMP accumulation at 30 nM after 20 hrs by scintillation counting analysis; assay type: functional
Summary of the method: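 CHO cells stably co-expressing human MOR and cMyc-tagged mouse DOR were pretreated 20 h with 30 nM drug or medium, then washed. They were preincubated 20 min with 500 µM IBMX, then given 15 min with IBMX, 100 µM forskolin and graded DAMGO at 37 °C. cAMP was measured by [3H]cAMP–protein kinase binding against a standard curve.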

CHO [17] = experiment: Activity at human MOR/mouse DOR expressed in CHO cells assessed as increase in forskolin-stimulated cAMP accumulation at 30 nM after drug exposure for 20 hrs followed by washout in the presence of naloxone; assay type: functional, cell-based; summary of the method: as §2
Mus musculus [18] = experiment: Antinociceptive activity in ICR mouse assessed as warm-water tail-withdrawal latency at 1 nmol, icv by tail flick assay; assay type: functional
Summary of the method: (§3)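 Male ICR mice dosed i.c.v. in 5 µL (test compounds in 100% DMSO, morphine in water) under light ether anaesthesia. Tail withdrawal from 55 °C water, 10 s cutoff, tested 10–180 min post-injection. %MPE computed against pre-drug baseline. A50 with 95% confidence limits by linear regression at time of peak effect.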

Mus musculus [19] = experiment: Antinociceptive activity in icv dosed ICR mouse assessed as warm-water tail-withdrawal latency by tail flick assay; assay type: functional; summary of the method: as §3
Mus musculus [20] = experiment: Antinociceptive activity in icv dosed ICR mouse assessed as warm-water tail-withdrawal latency administered bid for 3 days; assay type: functional
[21] = Agonist activity at delta opioid receptor expressed in rat/mouse NG108-15 cells assessed as [35S]GTPgammaS binding by scintillation counting analysis relative to DADLE; assay type: functional, cell-based
Summary of the method: as §1, with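 “NG108-15” for “Human KOR or MOR in CHO”, “pM. Nonspecific binding with 40 µM GTP-γ-S; filtration and scintillation counting.” for “pM.”, “DADLE.” for “U69,593 (KOR) or DAMGO (MOR).”, “pooled.” for “pooled. Antagonist”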

Mu-type opioid receptor [22] = biological target: T1, Mu-type opioid receptor; experiment: Agonist activity at human mu opioid receptor expressed in CHO cells assessed as [35S]GTPgammaS binding at 10 uM by scintillation counting analysis; assay type: functional, cell-based; summary of the method: as §1
[23] = biological target: T3, Kappa-type opioid receptor; experiment: Agonist activity at human kappa opioid receptor expressed in CHO cells assessed as [35S]GTPgammaS binding by scintillation counting analysis; assay type: functional, cell-based; summary of the method: as §1
[24] = biological target: T3, Kappa-type opioid receptor; experiment: Agonist activity at human kappa opioid receptor expressed in CHO cells assessed as [35S]GTPgammaS binding by scintillation counting analysis relative to U69,593; assay type: functional, cell-based; summary of the method: as §1
Mus musculus [25] = experiment: Antinociceptive activity in ICR mouse assessed as warm-water tail-withdrawal latency at 10 nmol, icv by tail flick assay; assay type: functional; summary of the method: as §3

T1 sequence (P35372 whole entry): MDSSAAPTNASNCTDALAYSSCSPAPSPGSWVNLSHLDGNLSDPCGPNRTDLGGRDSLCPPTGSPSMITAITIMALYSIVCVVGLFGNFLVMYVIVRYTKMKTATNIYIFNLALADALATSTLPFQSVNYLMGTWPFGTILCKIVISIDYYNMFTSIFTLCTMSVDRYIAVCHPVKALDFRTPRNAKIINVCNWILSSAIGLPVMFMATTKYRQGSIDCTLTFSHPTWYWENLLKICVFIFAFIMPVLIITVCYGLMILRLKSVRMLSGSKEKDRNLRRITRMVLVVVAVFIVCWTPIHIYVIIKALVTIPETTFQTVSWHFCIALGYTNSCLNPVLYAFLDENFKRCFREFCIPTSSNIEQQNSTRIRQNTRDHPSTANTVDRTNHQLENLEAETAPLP
T2 sequence (P41143 whole entry): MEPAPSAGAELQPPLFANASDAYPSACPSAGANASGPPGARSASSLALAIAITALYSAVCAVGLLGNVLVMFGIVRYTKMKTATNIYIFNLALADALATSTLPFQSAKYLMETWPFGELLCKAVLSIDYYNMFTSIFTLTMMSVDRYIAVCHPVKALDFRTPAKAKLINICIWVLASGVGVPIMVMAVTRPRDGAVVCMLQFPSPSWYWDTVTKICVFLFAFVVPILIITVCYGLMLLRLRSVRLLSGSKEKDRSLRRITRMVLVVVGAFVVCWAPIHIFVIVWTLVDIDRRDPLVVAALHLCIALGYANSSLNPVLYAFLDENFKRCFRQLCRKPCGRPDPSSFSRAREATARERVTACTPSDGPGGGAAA
T3 sequence (P41145 whole entry): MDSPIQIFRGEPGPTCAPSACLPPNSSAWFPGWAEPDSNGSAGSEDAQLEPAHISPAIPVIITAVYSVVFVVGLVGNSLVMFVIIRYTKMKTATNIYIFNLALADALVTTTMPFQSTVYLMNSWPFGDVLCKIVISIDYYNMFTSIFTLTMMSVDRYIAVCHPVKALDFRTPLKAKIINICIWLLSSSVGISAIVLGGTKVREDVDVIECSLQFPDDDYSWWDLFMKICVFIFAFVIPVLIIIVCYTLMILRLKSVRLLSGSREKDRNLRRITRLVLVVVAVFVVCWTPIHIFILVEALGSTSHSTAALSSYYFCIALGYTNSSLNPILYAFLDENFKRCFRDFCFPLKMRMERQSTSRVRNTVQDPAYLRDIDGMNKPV

Row | Structure (SMILES) | Emax (Mu-type opioid receptor [1]) [%] | Ki [2] [nM] | EC50 (Mu-type opioid receptor [3]) [nM] | Activity [5] | Ratio Ki (Homo sapiens [6]) | Ki (Mu-type opioid receptor [7]) [nM] | Ke [8] [nM] | Ratio Ki (Homo sapiens [9]) | Ki [10] [nM] | Activity (Mu-type opioid receptor [22]) | EC50 [23] [nM] | Emax [24] [%] | further results
1 | CN1CC[C@]23c4c5ccc(O)c4O[C@H]2c2ncc(-c4ccc(Cl)cc4)cc2C[C@@]3(OC(=O)c2ccccc2)[C@H]1C5 | 55 | 17 | 4620 | inactive | 6.6 | 84 | 45 | 4.9 | 112 | – | – | – | Activity [4]: inactive
2 | CN1CC[C@]23c4c5ccc(O)c4O[C@H]2c2ncc(-c4ccc(Cl)cc4)cc2C[C@@]3(O)[C@H]1C5 | – | – | – | – | – | – | – | – | – | – | – | – | Ki [11]: 468 nM; Ki [12]: 3.9 nM; Ki (Mu-type opioid receptor [13]): 230 nM
3 | Oc1ccc2c3c1O[C@H]1c4ncc(-c5ccc(Cl)cc5)cc4C[C@@]4(OCCCc5ccccc5)[C@@H](C2)N(CC2CC2)CC[C@]314 | 72 | – | – | inactive | – | – | 0.091 | – | – | – | – | – | Activity (CHO [14]): inactive; Activity (Mus musculus [15]): inactive; Emax at 0.03 µM [16]: 40%; Activity (CHO [17]): inactive; %max (Mus musculus [18]): 75%; A50 (Mus musculus [19]): 0.35 nmol; Activity (Mus musculus [19]): Dose-dependent effect; Activity [4]: inactive; A50 (Mus musculus [20]): 2.78 nmol
4 | Oc1ccc2c3c1O[C@H]1c4ncc(-c5ccc(Cl)cc5)cc4C[C@@]4(O)[C@@H](C2)N(CC2CC2)CC[C@]314 | – | – | – | – | – | – | – | – | – | – | – | – | Ki [11]: 20 nM; Ki [12]: 2.2 nM; Ki (Mu-type opioid receptor [13]): 51 nM
5 | CN1CC[C@]23c4c5ccc(O)c4O[C@H]2c2ncc(-c4ccc(Cl)cc4)cc2C[C@@]3(OC/C=C/c2ccccc2)[C@H]1C5 | 130 | 1.14 | 4.27 | – | 1.4 | 0.41 | – | 0.36 | 1.55 | – | – | – | Emax [21]: 84%; Activity (Mus musculus [15]): inactive; %max (Mus musculus [18]): 91%; A50 (Mus musculus [19]): 0.23 nmol; Activity (Mus musculus [19]): Dose-dependent effect
6 | Oc1ccc2c3c1O[C@H]1c4ncc(-c5ccc(Cl)cc5)cc4C[C@@]4(OC/C=C/c5ccccc5)[C@@H](C2)N(CC2CC2)CC[C@]314 | – | 3.74 | – | inactive | 0.89 | 3.03 | – | 0.81 | 3.31 | inactive | – | – | –
7 | O=C(O[C@@]12Cc3cc(-c4ccc(Cl)cc4)cnc3[C@@H]3Oc4c(O)ccc5c4[C@@]31CCN(CC1CC1)[C@@H]2C5)c1ccccc1 | – | 87 | – | inactive | 1.3 | 192 | 218 | 2.2 | 117 | inactive | – | – | Activity [4]: inactive
8 | CN1CC[C@]23c4c5ccc(O)c4O[C@H]2c2ncc(-c4ccc(Cl)cc4)cc2C[C@@]3(OC(=O)CCc2ccccc2)[C@H]1C5 | 105 | 0.96 | 48 | – | 4.6 | 0.94 | 1.64 | 0.98 | 4.41 | – | 136 | 16 | Emax [21]: 59%
9 | CO[C@@]12Cc3cc(-c4ccc(Cl)cc4)cnc3[C@@H]3Oc4c(O)ccc5c4[C@@]31CCN(CC1CC1)[C@@H]2C5 | – | 1.95 | – | inactive | 2.8 | 41.9 | – | 22 | 5.37 | inactive | – | – | –
10 | CN1CC[C@]23c4c5ccc(O)c4O[C@H]2c2ncc(-c4ccc(Cl)cc4)cc2C[C@@]3(OCc2ccccc2)[C@H]1C5 | 119 | 1.78 | 301 | – | 28 | 4.69 | 4.54 | 2.6 | 49 | – | 215 | 32 | Emax [21]: 52%
11 | O=C(CCc1ccccc1)O[C@@]12Cc3cc(-c4ccc(Cl)cc4)cnc3[C@@H]3Oc4c(O)ccc5c4[C@@]31CCN(CC1CC1)[C@@H]2C5 | – | 4.13 | – | inactive | 2.9 | 2.58 | 1.86 | 0.62 | 12 | inactive | 13 | 25 | –
12 | CN1CC[C@]23c4c5ccc(O)c4O[C@H]2c2ncc(-c4ccc(Cl)cc4)cc2C[C@@]3(OC(=O)Cc2ccccc2)[C@H]1C5 | 122 | 0.97 | 87 | – | 18 | 1.43 | 3.38 | 1.5 | 17 | – | 109 | 36 | Emax [21]: 27%
13 | Oc1ccc2c3c1O[C@H]1c4ncc(-c5ccc(Cl)cc5)cc4C[C@@]4(OCc5ccccc5)[C@@H](C2)N(CC2CC2)CC[C@]314 | – | 1.91 | – | inactive | 2.8 | 8.42 | 0.64 | 4.4 | 5.33 | inactive | 27 | 15 | –
14 | Oc1ccc2c3c1O[C@H]1c4ncc(-c5ccc(Cl)cc5)cc4C=C4[C@@H](C2)N(CC2CC2)CC[C@]431 | – | 2.71 | – | inactive | 2.2 | 13 | 0.58 | 4.8 | 5.97 | inactive | – | – | Activity [4]: inactive
15 | O=C(Cc1ccccc1)O[C@@]12Cc3cc(-c4ccc(Cl)cc4)cnc3[C@@H]3Oc4c(O)ccc5c4[C@@]31CCN(CC1CC1)[C@@H]2C5 | – | 1.33 | – | inactive | 2.3 | 1.04 | 0.37 | 0.78 | 3.1 | inactive | 26 | 34 | –
16 | CO[C@@]12Cc3cc(-c4ccc(Cl)cc4)cnc3[C@@H]3Oc4c(O)ccc5c4[C@@]31CCN(C)[C@@H]2C5 | 118 | 1.63 | 379 | inactive | 17 | 7.89 | 1.6 | 4.8 | 28 | – | 633 | 36 | Activity (Mus musculus [15]): inactive; A50 (Mus musculus [19]): 1.44 nmol; Activity (Mus musculus [19]): Dose-dependent effect; %max (Mus musculus [25]): 98%
